Series [1] in a line: melting temperature; fluorescence melt of hairpins on a sequencing array, two-state fit, raised by 9.35 °C to match UV melts. The conditions noted are these: sodium 0.088 M. An outline of the steps:
(§1)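 With Cy3 and quencher oligos annealed, library hairpins on a sequenced MiSeq flow cell were imaged for Cy3 fluorescence in 50 mM Na-HEPES pH 8.0, 25 mM NaCl, in 2.5 °C steps up to 60 °C. Melting temperature and folding enthalpy were derived from bootstrapped two-state fits of signals normalised to pre-quench Cy3 and to control constructs. Four replicates were combined by inverse variance, with fitted temperatures raised by 9.35 °C to match UV melts.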

A short description of series [2]: folding enthalpy; higher = less favourable; fluorescence melt of hairpins on a sequencing array, two-state fit. The conditions noted are these: sodium 0.088 M. An outline of the steps: as §1

GTTGTTGGAAACAACAGC (.(((((....))))).): the Tm in series [1] turned out to be 52.8 °C. The folding enthalpy in series [2] was -13.2 kcal/mol.

As for GCAACGCGAAAGCCGTGC (((..((....))..))), the Tm in series [1] was 49 °C. Further, in series [2], the folding enthalpy was -14.8 kcal/mol.

Take GCATGGCGAAAGCTACGC ((.(.((....)).).)): the Tm in series [1] was determined as 35 °C. Further, the folding enthalpy in series [2] is -16.4 kcal/mol.

For GAACATGGAAACGTGTTC (((((.(....).))))), in series [1], the Tm came out at 44.8 °C. Further, the folding enthalpy in series [2] is -40.1 kcal/mol.

With CATCTGAAAAGATG (((((....))))), the Tm in series [1] came to 44.5 °C. The folding enthalpy in series [2] is -25.1 kcal/mol.

For GCAAGCGGAAACGCCTGC (((.(((....))).))), in series [1], the Tm was 54.2 °C. In series [2], the folding enthalpy was -17.1 kcal/mol.

For the sequence GCTTTGCGAAAGCCATGC ((.(.((....)).).)), the Tm in series [1] stood at 31.3 °C. Moreover, the folding enthalpy in series [2] was -11.6 kcal/mol.

As for GCTCTGCGAAAGCTCAGC (((..((....))..))), in series [1], the Tm is 35.5 °C. Moreover, the folding enthalpy in series [2] was -14.9 kcal/mol.

GACCAAGAAATTGGTC ((((((....)))))): the Tm in series [1] turned out to be 54.4 °C. The folding enthalpy in series [2] is -25.9 kcal/mol.

On to GAGGAGGGAAACTTCCTC (((((.(....).))))), for which the Tm in series [1] was found to be 41.9 °C. For the same sequence, the folding enthalpy in series [2] was -25.6 kcal/mol.

As for GTCGTTTCGAAAGAAGAC (((..(((....)))))), the Tm in series [1] is 28.9 °C. Moreover, the folding enthalpy in series [2] was -14 kcal/mol.

Regarding GTAGCTCGAAAGAGATAC (((.(((....))).))), in series [1], the Tm was determined as 54.9 °C. Moreover, the folding enthalpy in series [2] is -43.5 kcal/mol.

Turning to GTGTGCGAAAGCACCCAC ((((((....)))..))), the Tm in series [1] amounted to 39.3 °C. Also, the folding enthalpy in series [2] is -8.11 kcal/mol.

Turning to GCCCCGCGAAAGCTGGGC ((((.((....)).)))), in series [1], the Tm came to 68.8 °C. For the same sequence, the folding enthalpy in series [2] is -39.2 kcal/mol.

In the case of GATCTGAAACAGATC ((((((...)))))), the Tm in series [1] was found to be 46.3 °C. The folding enthalpy in series [2] is -31.6 kcal/mol.

In the case of GGGTCAGGAAACTAACCC ((((.((....)).)))), in series [1], the Tm came to 38.2 °C. Besides, in series [2], the folding enthalpy is -25.4 kcal/mol.

As for GAAACAGAAATGTTTC ((((((....)))))), the Tm in series [1] stood at 45.9 °C. In series [2], the folding enthalpy was -28.5 kcal/mol.

In the case of GATCTTTTTGAAGATC ((((((....)))))), in series [1], the Tm is 46.1 °C. Besides, the folding enthalpy in series [2] is -34.5 kcal/mol.

Regarding GGACACGAAAGTGGGTCC ((((((....)))..))), the Tm in series [1] is 48.7 °C. In series [2], the folding enthalpy was -19.9 kcal/mol.

Consider GCGACTCCGAAAGGACGC (((..(((....)))))), for which, in series [1], the Tm is 46.7 °C. The folding enthalpy in series [2] was -25.6 kcal/mol.

As to GATCGTGTGACGATC ((((((...)))))), the Tm in series [1] worked out at 54.7 °C. For the same sequence, the folding enthalpy in series [2] was -40.1 kcal/mol.

On to GGGTCGGGAAACCGACTC (.(((((....))))).), for which the Tm in series [1] came out at 58.9 °C. Also, the folding enthalpy in series [2] was -14.4 kcal/mol.

On to GGACTGGGAAACCAATCC (((.(((....))).))), for which, in series [1], the Tm was found to be 36 °C. In addition, the folding enthalpy in series [2] was -28 kcal/mol.

For the sequence GAGTTTGGAAACGAACTC (((((.(....).))))), in series [1], the Tm turned out to be 47.1 °C. The folding enthalpy in series [2] was -36.2 kcal/mol.

Take GACACGGGAAACCGCGTC (((.(((....))).))): the Tm in series [1] was 50.9 °C. The folding enthalpy in series [2] was -47.8 kcal/mol.

For GGTCAAGGAAACTTGGCC ((.((((....)))).)), the Tm in series [1] came to 52.8 °C. Also, in series [2], the folding enthalpy was -38.1 kcal/mol.

As to GTCTACGGAAACGCAGAC ((((.((....)).)))), the Tm in series [1] is 45.1 °C. Also, in series [2], the folding enthalpy was -35 kcal/mol.

GTATAGGAAACTATAC ((((((....)))))): the Tm in series [1] was 41.5 °C. The folding enthalpy in series [2] was -25.8 kcal/mol.

On to GAGAACGAAAGTTGTCTC ((((((....)))..))), for which the Tm in series [1] was determined as 43.5 °C. Besides, in series [2], the folding enthalpy was -27.2 kcal/mol.

For GTGCGAGCGAAAGCTCAC (((..(((....)))))), the Tm in series [1] was found to be 59.4 °C. In addition, the folding enthalpy in series [2] is -12.2 kcal/mol.

As to GTCAGCCGAAAGGCAGAC (((.(((....))).))), in series [1], the Tm worked out at 61.9 °C. In addition, the folding enthalpy in series [2] is -24.4 kcal/mol.

For the sequence GCCCCTGGAAACAGGAGC ((.((((....)))).)), the Tm in series [1] is 47.5 °C. Also, the folding enthalpy in series [2] is -30.6 kcal/mol.

As for GCGTCAGGAAACCGACAC (.(((.(....).))).), in series [1], the Tm came to 27.4 °C. Moreover, the folding enthalpy in series [2] was -16 kcal/mol.

Consider GCGTTCGGACGC ((((....)))), for which, in series [1], the Tm turned out to be 53.5 °C. In addition, the folding enthalpy in series [2] is -25.4 kcal/mol.

In the case of GGATTGCCGAAAGGCTCC (((..(((....)))))), in series [1], the Tm came out at 37.6 °C. The folding enthalpy in series [2] is -8.38 kcal/mol.

Take GATCTATCATTAGATC ((((((....)))))): the Tm in series [1] worked out at 42.1 °C. For the same sequence, the folding enthalpy in series [2] was -28.2 kcal/mol.

As to GCCCGGCGAAAGCCGGC (((.(((....)))))), in series [1], the Tm worked out at 65.7 °C. Also, the folding enthalpy in series [2] is -6.9 kcal/mol.

The record behind these values is the array DNA melting data of Ke et al. (doi:10.1101/2024.01.08.574731).
